Results from ChEMBL document CHEMBL1146900, “New opioid designed multiple ligand from Dmt-Tic and morphinan pharmacophores” (J Med Chem, 2006).
Active and inactive are the calls of the source. The rule behind the calls is not given here. Non-standard residues stand in square brackets, D forms with d. Residues, ends and D or L forms follow the SMILES beside them. Dmt = Cc1cc(O)cc(C)c1C[C@H](N)C(=O)O; Tic = O=C(O)[C@@H]1Cc2ccccc2CN1; βAla = NCCC(=O)O

Tests used:
[1] = biological target: T1, Delta-type opioid receptor (Homo sapiens, UniProt P41143); test: Antagonist activity against human delta opioid receptor expressed in CHO cells assessed as inhibition of SNC80-stimulated [35S]GTP-gamma-S binding; type: functional, cell-based
Summary of the method: (§1)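 CHO membranes stably expressing a single human opioid receptor were incubated with agonist plus varying compound concentrations, and [35S]GTPγS binding was measured. Agonists: μ, DAMGO 200 nM; δ, SNC-80 100 nM; κ, U50,488 100 nM. Imax is the maximal percent inhibition of agonist-stimulated binding.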

[2] = biological target: T2, Kappa-type opioid receptor (Homo sapiens, UniProt P41145); test: Antagonist activity against human kappa opioid receptor expressed in CHO cells assessed as inhibition of U50488-stimulated [35S]GTPgammaS binding; type: functional, cell-based; summary of the method: as §1
[3] = biological target: T1, Delta-type opioid receptor; test: Displacement of [3H]naltrindole from human delta opioid receptor expressed in CHO cells; type: cell-based
[4] = biological target: T2, Kappa-type opioid receptor; test: Inhibition of [3H]U-69593 binding to human kappa opioid receptor expressed in CHO cells at 10 uM; type: cell-based
[5] = biological target: Opioid receptors; mu & delta (Homo sapiens) (UniProt P41143+P35372); test: Selectivity for delta opioid receptor over mu opioid receptor; type: protein assay
Summary of the method: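 Competition binding to membranes of CHO cells stably expressing human μ or δ opioid receptors, each receptor in separate membranes. Selectivity comes from comparing the affinities at the two receptors.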

[6] = biological target: T1, Delta-type opioid receptor; test: Agonist activity at human delta opioid receptor expressed in CHO cells assessed as stimulation of [35S]GTP-gamma-S binding; type: functional, cell-based
Summary of the method: (§2)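 Membranes from CHO cells stably expressing only the human μ, δ or κ opioid receptor were incubated with various concentrations of compound, and stimulation of [35S]GTPγS binding was measured. Emax is the maximal percent stimulation. EC50 is the concentration giving 50% of Emax. EC50 was not calculated when Emax was 30% or lower.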

Mu-type opioid receptor [7] = biological target: T3, Mu-type opioid receptor (Homo sapiens, UniProt P35372); test: Displacement of [3H]DAMGO from human mu opioid receptor expressed in CHO cells; type: cell-based
Summary of the method: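 Competition binding run on membranes prepared from CHO cells that stably express the human mu receptor.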

[8] = biological target: T2, Kappa-type opioid receptor; test: Displacement of [3H]U-69593 from human kappa opioid receptor expressed in CHO cells; type: cell-based
Mu-type opioid receptor [9] = biological target: T3, Mu-type opioid receptor; test: Agonist activity at human mu opioid receptor expressed in CHO cells assessed as stimulation of [35S]GTP-gamma-S binding; type: functional, cell-based; summary of the method: as §2
[10] = biological target: T2, Kappa-type opioid receptor; test: Agonist activity at human kappa opioid receptor expressed in CHO cells assessed as stimulation of [35S]GTPgammaS binding; type: functional, cell-based; summary of the method: as §2
Mu-type opioid receptor [11] = biological target: T3, Mu-type opioid receptor; test: Antagonist activity against human mu opioid receptor expressed in CHO cells assessed as inhibition of DAMGO-stimulated [35S]GTP-gamma-S binding; type: functional, cell-based; summary of the method: as §1

T1 sequence (P41143 whole entry): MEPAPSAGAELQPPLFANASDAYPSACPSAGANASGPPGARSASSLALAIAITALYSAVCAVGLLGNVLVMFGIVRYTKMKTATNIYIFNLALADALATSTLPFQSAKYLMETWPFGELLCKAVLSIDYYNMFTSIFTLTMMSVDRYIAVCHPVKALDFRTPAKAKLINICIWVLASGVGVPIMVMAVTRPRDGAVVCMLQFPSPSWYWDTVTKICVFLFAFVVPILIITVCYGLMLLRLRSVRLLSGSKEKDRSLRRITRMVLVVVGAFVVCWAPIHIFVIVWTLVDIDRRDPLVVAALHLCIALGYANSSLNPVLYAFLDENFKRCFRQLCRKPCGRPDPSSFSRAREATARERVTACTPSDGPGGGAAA
T2 sequence (P41145 whole entry): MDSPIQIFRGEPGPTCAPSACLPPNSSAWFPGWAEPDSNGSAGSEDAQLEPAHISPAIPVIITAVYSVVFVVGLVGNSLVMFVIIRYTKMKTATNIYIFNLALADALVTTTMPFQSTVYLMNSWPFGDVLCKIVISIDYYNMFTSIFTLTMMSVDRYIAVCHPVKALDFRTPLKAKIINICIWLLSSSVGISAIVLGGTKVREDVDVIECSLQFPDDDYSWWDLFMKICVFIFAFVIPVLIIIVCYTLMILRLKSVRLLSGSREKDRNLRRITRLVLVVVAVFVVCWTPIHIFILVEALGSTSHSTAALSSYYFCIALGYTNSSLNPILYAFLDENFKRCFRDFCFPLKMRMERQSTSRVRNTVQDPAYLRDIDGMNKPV
T3 sequence (P35372 whole entry): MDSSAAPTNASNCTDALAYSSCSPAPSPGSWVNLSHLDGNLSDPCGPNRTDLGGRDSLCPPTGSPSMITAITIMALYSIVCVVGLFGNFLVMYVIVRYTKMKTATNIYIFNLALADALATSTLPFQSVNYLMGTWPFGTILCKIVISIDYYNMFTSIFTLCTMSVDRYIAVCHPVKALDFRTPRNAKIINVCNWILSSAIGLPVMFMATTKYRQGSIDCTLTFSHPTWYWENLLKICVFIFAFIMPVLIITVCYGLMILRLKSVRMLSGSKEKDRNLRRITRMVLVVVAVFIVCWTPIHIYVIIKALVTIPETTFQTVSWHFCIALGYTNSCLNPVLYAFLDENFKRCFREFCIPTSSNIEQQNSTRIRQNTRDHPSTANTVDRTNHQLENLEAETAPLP
Opioid receptors; mu & delta (Homo sapiens), sequence (P35372 whole entry, looked up): as the sequence (P35372 whole entry) above
Opioid receptors; mu & delta (Homo sapiens), sequence (P41143 whole entry, looked up): as the sequence (P41143 whole entry) above

| Compound | IC50 [1] [nM] | Imax [1] [%] | IC50 [2] | Imax [2] | Ki [3] [nM] | inhibition [4] [%] | Ratio Ki [5] | Activity [6] | Emax [6] [%] | Activity [2] | Ki (Mu-type opioid receptor [7]) [nM] | Ki [8] [nM] | Ki [4] [nM] | EC50 (Mu-type opioid receptor [9]) [nM] | Emax (Mu-type opioid receptor [9]) [%] | EC50 [6] [nM] | EC50 [10] [nM] | Emax [10] [%] | IC50 (Mu-type opioid receptor [11]) [nM] | Imax (Mu-type opioid receptor [11]) [%] |
| --- | --- | --- | --- | --- | --- | --- | --- | --- | --- | --- | --- | --- | --- | --- | --- | --- | --- | --- | --- | --- |
| Cc1cc(O)cc(C)c1C[C@H](N)C(=O)N1Cc2ccccc2C[C@H]1C(=O)NCCC(=O)O (H-[Dmt]-[Tic]-[βAla]-OH) | 10 | 93 | Not Active | inactive | 4.2 | 62 | 262 | inactive | 0.95 |  |  |  |  |  |  |  |  |  |  |  |
| Cc1cc(O)cc(C)c1C[C@H](N)C(=O)N1Cc2ccccc2C[C@H]1C(=O)NCCC(=O)Oc1ccc2c(c1)[C@@]13CCCC[C@H]1[C@@H](C2)N(CC1CCC1)CC3 | 3.9 | 84 |  |  | 1.5 |  |  |  | 18 | inactive | 0.69 | 0.28 | 0.28 | 8.9 | 79 | 2.8 | 6 | 130 | 97 | 47 |
